Measurements reported in ChEMBL document CHEMBL3351600, “Sulfur, selenium and tellurium pseudopeptides: synthesis and biological evaluation” (Bioorg Med Chem, 2014).

What was measured:
[1] = tested on: A498; assay: Growth inhibition of human A498 cells after 48 hrs; format: functional; settings: A498, 48 h
How it was run: (§1)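 NCI-60 human tumour cell line panel screen run at the US National Cancer Institute under its standard cytotoxicity protocol. It covers leukaemia, NSCLC, colon, CNS, melanoma, ovarian, renal, prostate and breast lines. An initial single-dose test was followed by five-dose testing with 48 h compound exposure.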

[2] = Growth inhibition of human EKVX cells after 48 hrs; format: functional; how it was run: as §1
[3] = tested on: A549; assay: Growth inhibition of human A549/ATCC cells after 48 hrs; format: functional; settings: A549, 48 h; how it was run: as §1
[4] = tested on: NCI-H322M; assay: Growth inhibition of human NCI-H322M cells after 48 hrs; format: functional; how it was run: as §1
[5] = tested on: 786-0; assay: Growth inhibition of human 786-0 cells after 48 hrs; format: functional; settings: 786-0, 48 h; how it was run: as §1
[6] = tested on: Klebsiella pneumoniae; assay: Antimicrobial activity against Klebsiella pneumoniae assessed as inhibition at 20 ug/6 mm disk after 1 to 2 days by agar diffusion assay; format: functional
How it was run: (§2)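 Standard agar diffusion: 6-mm paper disks loaded with 20 µg of compound were placed on inoculated plates. Inhibition-zone diameter (mm) was read after 1 and 2 days of growth.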

[7] = Growth inhibition of human OVCAR3 cells after 48 hrs; format: functional; settings: OVCAR-3, 48 h; how it was run: as §1
[8] = Growth inhibition of human OVCAR5 cells after 48 hrs; format: functional; settings: OVCAR-5, 48 h; how it was run: as §1
[9] = tested on: MCF7; assay: Cytotoxicity against human MCF7 cells assessed as cell viability after 24 hrs incubation by MTT assay; format: functional, cell-based; settings: MCF7, 24 h
How it was run: (§3)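 Cell lines came from DSMZ; primary human fibroblasts served as non-cancer controls. Cells were grown in medium with 10% FCS, seeded at 50,000 cells/ml, and grown 2 days at 37 °C, 10% CO2. Serial dilutions were then added for 24 h. MTT (final 0.5 mg/ml) was added for 2 h. Formazan was pelleted, PBS-washed, dissolved in isopropanol/0.4% HCl and read at 590 nm. Two parallel experiments were run. IC50 was taken as the concentration giving 50% of untreated-control absorbance.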

[10] = tested on: SK-MEL-5; assay: Growth inhibition of human SK-MEL-5 cells after 48 hrs; format: functional; settings: SK-MEL-5, 48 h
How it was run: (§4)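 Run by the NCI 58-cell-line screen under its standard cytotoxicity protocol. Compounds were first tested at a single dose, then at five doses. Cells were exposed to compound for 48 h.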

[11] = tested on: A-431; assay: Cytotoxicity against human A431 cells assessed as cell viability after 24 hrs incubation by MTT assay; format: functional, cell-based; settings: A-431, 24 h; how it was run: as §3
[12] = tested on: T47D; assay: Growth inhibition of human T47D cells after 48 hrs; format: functional; how it was run: as §4
[13] = tested on: HOP-62; assay: Growth inhibition of human HOP62 cells after 48 hrs; format: functional; settings: HOP-62, 48 h; how it was run: as §1
[14] = Growth inhibition of human RPMI8226 cells after 48 hrs; format: functional; settings: RPMI-8226, 48 h; how it was run: as §1
[15] = tested on: SNB-75; assay: Growth inhibition of human SNB75 cells after 48 hrs; format: functional; settings: SNB-75, 48 h; how it was run: as §4
[16] = tested on: TK-10; assay: Growth inhibition of human TK10 cells after 48 hrs; format: functional; settings: TK-10, 48 h; how it was run: as §4
[17] = Growth inhibition of human COLO205 cells after 48 hrs; format: functional; settings: COLO 205, 48 h; how it was run: as §1
[18] = tested on: K562; assay: Growth inhibition of human K562 cells after 48 hrs; format: functional; settings: K562, 48 h; how it was run: as §1
[19] = tested on: MDA-MB-435; assay: Growth inhibition of human MDA-MB-435 cells after 48 hrs; format: functional; settings: MDA-MB-435, 48 h; how it was run: as §1
[20] = Growth inhibition of human HCT15 cells after 48 hrs; format: functional; settings: HCT-15, 48 h; how it was run: as §1
[21] = tested on: NCI-H226; assay: Growth inhibition of human NCI-H226 cells after 48 hrs; format: functional; settings: NCI-H226, 48 h; how it was run: as §1
[22] = tested on: Saccharomyces cerevisiae; assay: Antimicrobial activity against Saccharomyces cerevisiae assessed as inhibition at 20 ug/6 mm disk after 1 to 2 days by agar diffusion assay; format: functional; how it was run: as §2
[23] = tested on: HL-60(TB); assay: Growth inhibition of human HL-60(TB) cells after 48 hrs; format: functional; settings: HL-60, 48 h; how it was run: as §1
[24] = Growth inhibition of human HOP92 cells after 48 hrs; format: functional; settings: HOP-92, 48 h; how it was run: as §1
[25] = Growth inhibition of human MOLT4 cells after 48 hrs; format: functional; settings: MOLT-4, 48 h; how it was run: as §1
[26] = tested on: SW-620; assay: Growth inhibition of human SW620 cells after 48 hrs; format: functional; settings: SW-620, 48 h; how it was run: as §4
[27] = Growth inhibition of human HCC2998 cells after 48 hrs; format: functional; settings: HCC 2998, 48 h; how it was run: as §1
[28] = Growth inhibition of human SF295 cells after 48 hrs; format: functional; settings: SF-295, 48 h, read-out: pLC50 (the source's name) (converted); how it was run: as §1
[29] = tested on: KM12; assay: Growth inhibition of human KM12 cells after 48 hrs; format: functional; settings: KM12, 48 h; how it was run: as §1
[30] = tested on: Aspergillus niger; assay: Antimicrobial activity against Aspergillus niger assessed as inhibition at 20 ug/6 mm disk after 1 to 2 days by agar diffusion assay; format: functional; how it was run: as §2
[31] = tested on: DU-145; assay: Growth inhibition of human DU145 cells after 48 hrs; format: functional; settings: DU-145, 48 h; how it was run: as §1
[32] = read-out: pLC50 (the source's name) (converted)

COc1ccc(N(CC(=O)NCCC[Te]c2ccccc2)C(=O)CCSC2=C(C)C(=O)c3ccccc3C2=O)cc1
GI50 [1]: 1350 nM | TGI ([1]; read-out: pTGI (converted)): 3.24 µM | GI50 [2]: 380 nM | CC50 [2, 32]: > 100 µM | TGI ([2]; read-out: pTGI (converted)): 3.31 µM | GI50 [3]: 257 nM | CC50 [3, 32]: 3.47 µM | TGI ([3]; read-out: pTGI (converted)): 724 nM | GI50 [4]: 2090 nM | CC50 [4, 32]: 60.3 µM | TGI ([4]; read-out: pTGI (converted)): 6.03 µM | GI50 [5]: 2090 nM | LC50 [5]: 8.91 µM | TGI ([5]; read-out: pTGI (converted)): 4.37 µM | diameter of the inhibition zone (DIZ) [6]: 12 mm | GI50 [7]: 1170 nM | CC50 [7, 32]: 5.62 µM | TGI ([7]; read-out: pTGI (converted)): 2040 nM | GI50 [8]: 631 nM | LC50 [8]: 6.46 µM | TGI ([8]; read-out: pTGI (converted)): 2240 nM | IC50 [9]: 7 µM | GI50 [10]: 1620 nM | CC50 [10, 32]: 5.75 µM | TGI ([10]; read-out: pTGI (converted)): 3.09 µM | IC50 [11]: 1000 nM | GI50 [12]: 1550 nM | TGI ([12]; read-out: pTGI (converted)): 3.55 µM | GI50 [13]: 339 nM | CC50 [13, 32]: 3.8 µM | TGI ([13]; read-out: pTGI (converted)): 1000 nM | GI50 [14]: 550 nM | CC50 [14, 32]: > 100 µM | TGI ([14]; read-out: pTGI (converted)): 3.09 µM | GI50 [15]: 1820 nM | CC50 [15, 32]: 45.7 µM | TGI ([15]; read-out: pTGI (converted)): 6.92 µM | GI50 [16]: 2820 nM | LC50 [16]: 28.8 µM | TGI ([16]; read-out: pTGI (converted)): 6.92 µM | GI50 [17]: 1860 nM | CC50 [17, 32]: 6.61 µM | TGI ([17]; read-out: pTGI (converted)): 3.47 µM | GI50 [18]: 1950 nM | CC50 [18, 32]: > 100 µM | TGI ([18]; read-out: pTGI (converted)): 5.13 µM | GI50 [19]: 2450 nM | CC50 [19, 32]: 26.9 µM | TGI ([19]; read-out: pTGI (converted)): 6.31 µM | GI50 [20]: 447 nM | CC50 [20, 32]: 24.5 µM | TGI ([20]; read-out: pTGI (converted)): 2340 nM | GI50 [21]: 1620 nM | TGI ([21]; read-out: pTGI (converted)): 3.63 µM | Retention_time: 0.938 min | diameter of the inhibition zone (DIZ) [22]: 0 mm | GI50 [23]: 2880 nM | CC50 [23, 32]: > 100 µM | TGI ([23]; read-out: pTGI (converted)): 6.76 µM | GI50 [24]: 1450 nM | CC50 [24, 32]: 13.2 µM | TGI ([24]; read-out: pTGI (converted)): 3.98 µM | GI50 [25]: 537 nM | CC50 [25, 32]: > 100 µM | TGI ([25]; read-out: pTGI (converted)): 3.55 µM | GI50 [26]: 1950 nM | CC50 [26, 32]: 45.7 µM | TGI ([26]; read-out: pTGI (converted)): 5.62 µM | GI50 [27]: 1230 nM | CC50 [27, 32]: 9.33 µM | TGI ([27]; read-out: pTGI (converted)): 3.39 µM | CC50 [28]: > 100 µM | GI50 [29]: 417 nM | CC50 [29, 32]: 5.13 µM | TGI ([29]; read-out: pTGI (converted)): 1510 nM | diameter of the inhibition zone (DIZ) [30]: 0 mm | GI50 [31]: 955 nM | LC50 [31]: 4.9 µM | TGI ([31]; read-out: pTGI (converted)): 2190 nM
